In ChEMBL document CHEMBL1649319, “In vitro antifungal activities of isavuconazole and comparators against rare yeast pathogens” (2010):

Experiments:
Format in all cases: functional
Rhodotorula mucilaginosa [1] = experiment: Antifungal activity against Rhodotorula mucilaginosa after 48 hrs by broth microdilution method
Procedure, shortened: (§1)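 CLSI M27-A3 broth microdilution. Isolates were identified by ITS1-5.8S-ITS2 sequencing, kept at −70°C in sterile water, and revived on potato dextrose or Sabouraud agar. Drug ranges in wells were 0.015–16 or 0.125–128 μg/ml, depending on the agent. Plates were incubated at 35°C and MICs read visually at 48 h. QC strains were C. krusei ATCC 6258 and C. parapsilosis ATCC 22019.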

[2] = Antifungal activity against Trichosporon jirovecii after 48 hrs by Etest; conditions: Cutaneotrichosporon jirovecii
Procedure, shortened: (§2)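 Etest on 2% glucose-RPMI agar. Yeast suspensions were swabbed across the plates and strips applied, then incubated at 35°C for 48 h. MIC was the lowest concentration where the elliptical inhibition zone border met the strip scale. Each reading was raised to the next 2-fold dilution on the CLSI scale and converted to log2. Isolates were revived from −70°C stocks on potato dextrose or Sabouraud agar.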

Trichosporon [3] = experiment: Antifungal activity against Trichosporon sp. after 3 days by broth microdilution method; conditions: 72 h
Trichosporon inkin [4] = experiment: Antifungal activity against Trichosporon inkin after 48 hrs by Etest; procedure, shortened: as §2
Saccharomyces cerevisiae [5] = experiment: Antifungal activity against Saccharomyces cerevisiae after 5 days by broth microdilution method; conditions: 120 h
Rhodotorula mucilaginosa [6] = experiment: Antifungal activity against Rhodotorula mucilaginosa after 7 days by broth microdilution method; conditions: 168 h
[7] = test system: Cutaneotrichosporon mucoides; experiment: Antifungal activity against Trichosporon mucoides after 48 hrs by broth microdilution method; procedure, shortened: as §1
Magnusiomyces capitatus [8] = experiment: Antifungal activity against Dipodascus capitatus after 4 days by Etest; conditions: 96 h
[9] = Antifungal activity against Trichosporon domesticum after 48 hrs by broth microdilution method; conditions: Apiotrichum domesticum; procedure, shortened: as §1
Magnusiomyces capitatus [10] = experiment: Antifungal activity against Dipodascus capitatus after 48 hrs by broth microdilution method; procedure, shortened: as §1
Trichosporon asahii [11] = experiment: Antifungal activity against Trichosporon asahii after 48 hrs by broth microdilution method; procedure, shortened: as §1
Trichosporon inkin [12] = experiment: Antifungal activity against Trichosporon inkin after 48 hrs by broth microdilution method; procedure, shortened: as §1
[13] = Antifungal activity against Trichosporon domesticum after 48 hrs by Etest; conditions: Apiotrichum domesticum; procedure, shortened: as §2
Trichosporon [14] = experiment: Antifungal activity against Trichosporon sp. after 4 days by Etest; conditions: 96 h
Magnusiomyces capitatus [15] = experiment: Antifungal activity against Dipodascus capitatus after 3 days by broth microdilution method; conditions: 72 h
[16] = test system: Cutaneotrichosporon mucoides; experiment: Antifungal activity against Trichosporon mucoides assessed as percent susceptible/dose-dependent isolates after 48 hrs by broth microdilution method
Procedure, shortened: (§3)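 Broth microdilution MICs (CLSI, 35°C, visual read at 48 h) were sorted into categories using CLSI M27-A3 triazole breakpoints. Susceptible was ≤1 or ≤8 μg/ml, SDD was 2 or 16–32 μg/ml, and resistant was ≥4 or ≥64 μg/ml, depending on the agent. Each category is the percentage of isolates falling in it.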

Magnusiomyces capitatus [17] = experiment: Antifungal activity against Dipodascus capitatus after 48 hrs by Etest; procedure, shortened: as §2
[18] = test system: Cutaneotrichosporon mucoides; experiment: Antifungal activity against Trichosporon mucoides assessed as percent susceptible isolates after 48 hrs by broth microdilution method; procedure, shortened: as §3
Saccharomyces cerevisiae [19] = experiment: Antifungal activity against Saccharomyces cerevisiae after 48 hrs by broth microdilution method; procedure, shortened: as §1
[20] = Antifungal activity against Trichosporon jirovecii after 48 hrs by broth microdilution method; conditions: Cutaneotrichosporon jirovecii; procedure, shortened: as §1
Rhodotorula mucilaginosa [21] = experiment: Antifungal activity against Rhodotorula mucilaginosa after 48 hrs by Etest; procedure, shortened: as §2
Saccharomyces cerevisiae [22] = experiment: Antifungal activity against Saccharomyces cerevisiae after 48 hrs by Etest; procedure, shortened: as §2
[23] = test system: Cutaneotrichosporon mucoides; experiment: Antifungal activity against Trichosporon mucoides after 48 hrs by Etest; procedure, shortened: as §2
Trichosporon asahii [24] = experiment: Antifungal activity against Trichosporon asahii after 48 hrs by Etest; procedure, shortened: as §2
Rhodotorula mucilaginosa [25] = experiment: Antifungal activity against Rhodotorula mucilaginosa after 7 days by Etest; conditions: 168 h

OC(Cn1cncn1)(Cn1cncn1)c1ccc(F)cc1F [FLUCONAZOLE]
1 µg/mL: MIC50 [2] | MIC50 (Trichosporon inkin [4]) | MIC50 (Magnusiomyces capitatus [8]) | MIC50 [13] | MIC50 (Trichosporon [14]) | MIC50 (Magnusiomyces capitatus [17]) | MIC50 [23] | MIC50 (Trichosporon asahii [24])
16 µg/mL: MIC90 (Saccharomyces cerevisiae [5]) | MIC90 (Magnusiomyces capitatus [10]) | MIC90 (Magnusiomyces capitatus [15]) | MIC90 (Saccharomyces cerevisiae [19])
> 128 µg/mL: MIC (Rhodotorula mucilaginosa [1]) | MIC50 (Rhodotorula mucilaginosa [1]) | MIC90 (Rhodotorula mucilaginosa [1]) | MIC (Rhodotorula mucilaginosa [6]) | MIC50 (Rhodotorula mucilaginosa [6]) | MIC90 (Rhodotorula mucilaginosa [6]) | MIC (Rhodotorula mucilaginosa [21]) | MIC50 (Rhodotorula mucilaginosa [21]) | MIC90 (Rhodotorula mucilaginosa [21]) | MIC (Rhodotorula mucilaginosa [25]) | MIC50 (Rhodotorula mucilaginosa [25]) | MIC90 (Rhodotorula mucilaginosa [25])
4 µg/mL: MIC90 [2] | MIC90 (Trichosporon inkin [4]) | MIC50 (Saccharomyces cerevisiae [5]) | MIC90 (Magnusiomyces capitatus [8]) | MIC50 (Magnusiomyces capitatus [10]) | MIC90 [13] | MIC90 (Trichosporon [14]) | MIC50 (Magnusiomyces capitatus [15]) | MIC90 (Magnusiomyces capitatus [17]) | MIC50 (Saccharomyces cerevisiae [19]) | MIC50 (Saccharomyces cerevisiae [22]) | MIC90 [23] | MIC90 (Trichosporon asahii [24])
2 µg/mL: MIC50 (Trichosporon [3]) | MIC50 [7] | MIC50 [9] | MIC50 (Trichosporon asahii [11]) | MIC50 (Trichosporon inkin [12]) | MIC50 [16] | MIC50 [18] | MIC50 [20]
64 µg/mL: MIC90 (Saccharomyces cerevisiae [22])
8 µg/mL: MIC90 (Trichosporon [3]) | MIC90 [7] | MIC90 [9] | MIC90 (Trichosporon asahii [11]) | MIC90 (Trichosporon inkin [12]) | MIC90 [16] | MIC90 [18] | MIC90 [20]

CC[C@@H]([C@H](C)O)n1ncn(-c2ccc(N3CCN(c4ccc(OC[C@@H]5CO[C@@](Cn6cncn6)(c6ccc(F)cc6F)C5)cc4)CC3)cc2)c1=O [POSACONAZOLE]
0.06 µg/mL: MIC50 (Magnusiomyces capitatus [8]) | MIC50 (Magnusiomyces capitatus [17])
> 16 µg/mL: MIC (Rhodotorula mucilaginosa [21]) | MIC50 (Rhodotorula mucilaginosa [21]) | MIC90 (Rhodotorula mucilaginosa [21]) | MIC90 (Saccharomyces cerevisiae [22]) | MIC (Rhodotorula mucilaginosa [25]) | MIC50 (Rhodotorula mucilaginosa [25]) | MIC90 (Rhodotorula mucilaginosa [25])
2 µg/mL: MIC90 (Saccharomyces cerevisiae [5]) | MIC90 (Saccharomyces cerevisiae [19]) | MIC50 (Saccharomyces cerevisiae [22])
1 µg/mL: MIC50 (Rhodotorula mucilaginosa [1]) | MIC50 (Saccharomyces cerevisiae [5]) | MIC50 (Rhodotorula mucilaginosa [6]) | MIC50 (Saccharomyces cerevisiae [19])
8 µg/mL: MIC90 (Rhodotorula mucilaginosa [1]) | MIC90 (Rhodotorula mucilaginosa [6])
0.125 µg/mL: MIC50 [2] | MIC50 (Trichosporon [3]) | MIC50 (Trichosporon inkin [4]) | MIC50 [7] | MIC50 [9] | MIC50 (Magnusiomyces capitatus [10]) | MIC50 (Trichosporon asahii [11]) | MIC50 (Trichosporon inkin [12]) | MIC50 [13] | MIC50 (Trichosporon [14]) | MIC50 (Magnusiomyces capitatus [15]) | MIC50 [16] | MIC50 [18] | MIC50 [20] | MIC50 [23] | MIC50 (Trichosporon asahii [24])
0.5 µg/mL: MIC90 [2] | MIC90 (Trichosporon inkin [4]) | MIC90 (Magnusiomyces capitatus [8]) | MIC90 (Magnusiomyces capitatus [10]) | MIC90 [13] | MIC90 (Trichosporon [14]) | MIC90 (Magnusiomyces capitatus [15]) | MIC90 (Magnusiomyces capitatus [17]) | MIC90 [23] | MIC90 (Trichosporon asahii [24])
0.25 µg/mL: MIC90 (Trichosporon [3]) | MIC90 [7] | MIC90 [9] | MIC90 (Trichosporon asahii [11]) | MIC90 (Trichosporon inkin [12]) | MIC90 [16] | MIC90 [18] | MIC90 [20]
